Measurements from ChEMBL document CHEMBL1122052, “Isomeric cyclopropyl ring-methylated homologues of trans-2-(2,5-dimethoxy-4-methylphenyl)cyclopropylamine, an hallucinogen analogue” (1982).
Active and inactive are the calls of the source. The calls are words filed in the database; no cut-off is given here.

Tests used:
[1] = test system: Mus musculus; experiment: Evaluated for ear-scratch response (hallucinogen like activity) in mice at a dose of 5.00 mg/Kg; assay type: functional
Method in brief: (§1)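 Male albino Swiss-Webster derived mice, 25–40 g, group housed at 22–24 °C, 12–12 h light-dark cycle. HCl salt given ip in saline (0.1 mL/10 g body weight). Mice observed in groups of three, continuously for 30 min; total hindleg scratches of the back of the ear counted, with the hindleg then returned to the floor. Saline control included.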

[2] = test system: Mus musculus; experiment: Evaluated for ear-scratch response (hallucinogen like activity) in mice at a dose of 10.0 mg/Kg; assay type: functional; method in brief: as §1
[3] = test system: Mus musculus; experiment: Evaluated for ear-scratch response (hallucinogen like activity) in mice at a dose of 20.0 mg/Kg; assay type: functional; method in brief: as §1
[4] = test system: Mus musculus; experiment: Evaluated for ear-scratch response (hallucinogen like activity) in mice at a dose of 2.5 mg/Kg; assay type: functional; method in brief: as §1
[5] = test system: Mus musculus; experiment: Evaluated for ear-scratch response (hallucinogen like activity) in mice at a dose of 1.25 mg/Kg; assay type: functional; method in brief: as §1
[6] = test system: Mus musculus; experiment: Evaluated for ear-scratch response (hallucinogen like activity) in mice at a dose of 2.00 mg/Kg; assay type: functional; method in brief: as §1
[7] = test system: Mus musculus; experiment: Evaluated for ear-scratch response (hallucinogen like activity) in mice at a dose of 1.00 mg/Kg; assay type: functional; method in brief: as §1
[8] = test system: Mus musculus; experiment: Evaluated for ear-scratch response (hallucinogen like activity) in mice at a dose of 4.00 mg/Kg; assay type: functional; method in brief: as §1
[9] = species on record: Mus musculus; experiment: Compound was evaluated for hallucinogenic activity in mice; Inactive; assay type: functional, organism-based; method in brief: as §1
[10] = test system: Mus musculus; experiment: Evaluated for ear-scratch response (hallucinogen like activity) in mice at a dose of 20.00 mg/Kg; assay type: functional; method in brief: as §1
[11] = test system: Mus musculus; experiment: Evaluated for ear-scratch response (hallucinogen like activity) in mice at a dose of 10.00 mg/Kg; assay type: functional; method in brief: as §1

COc1cc([C@@H]2[C@@H](C)[C@H]2N)c(OC)cc1C (stereo in doubt; 4a)
No. of scratches [1]: 17.3 | No. of scratches [2]: 12.8 | No. of scratches [3]: 2.5 | No. of scratches [4]: 10.8 | No. of scratches [5]: 11.5

COc1cc(C[C@@H](C)N)c(OC)cc1C
No. of scratches [6]: 109.2 | No. of scratches [7]: 52.4 | No. of scratches [8]: 79

CC[C@@H](N)Cc1cc(OC)c(C)cc1OC
Halucinogenic activity [9]: inactive

COc1cc(C2CC2N)c(OC)cc1C (configuration not stated)
No. of scratches [1]: 39.5 | No. of scratches [10]: 64.2 | No. of scratches [11]: 56.2
